Source: ChEMBL document CHEMBL4616704, “Discovery of an Atropisomeric PI3Kβ Selective Inhibitor through Optimization of the Hinge Binding Motif” (ACS Med Chem Lett, 2020)

Assays:
[1] = biological target: Phosphatidylinositol 4,5-bisphosphate 3-kinase catalytic subunit gamma isoform (Homo sapiens, UniProt P48736); test: Inhibition of human full length p110gamma using PIP2 as substrate after 30 mins in presence of ATP at 2xKm concentration by TR-FRET assay
[2] = Dissociation constant, acidic pKa of compound; type: physicochemical
[3] = Protein binding in cynomolgus monkey plasma at 1 mg/kg administered as iv infusion for 30 mins and measured after 24 hrs by ESI-LC/MS/MS analysis; type: ADME, organism-based, Macaca fascicularis; conditions: read-out: PPB (converted)
[4] = Volume of distribution at steady state in rhesus monkey at 1 mg/kg administered as iv infusion for 30 mins and measured after 24 hrs by ESI-LC/MS/MS analysis; type: ADME, organism-based, Macaca mulatta; conditions: in vivo, read-out: Vdss
[5] = MRT in rhesus monkey at 1 mg/kg administered as iv infusion for 30 mins and measured after 24 hrs by ESI-LC/MS/MS analysis; type: ADME, organism-based, Macaca mulatta; conditions: in vivo
[6] = Ocular toxicity in Beagle dog assessed as irreversible damage by measuring decrease in electroretinography response at 10 to 100 mg/kg/day administered for 7 days measured on day 6 by ERG and OCT analysis; type: organism-based, Canis lupus familiaris; conditions: in vivo, 168 h
[7] = biological target: CYP450 (Homo sapiens, UniProt P04798+P05177+P05181+P08684+P10632+P10635+P11509+P11712+P13584+P20813+P20815+P20853+P24462+P24903+P33260+P33261+P51589+P78329+P98187+Q02928+Q08477+Q16678+Q16696+Q5TCH4+Q6VVX0+Q7Z449+Q8TAV3+Q96SQ9+Q9HB55); test: Inhibition of human CYP450; type: ADME, protein assay
Outline: (§1)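 Binding-assay format used to measure inhibition of major human CYP450 enzymes and hERG.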

[8] = biological target: Voltage-gated inwardly rectifying potassium channel KCNH2 (Homo sapiens, UniProt Q12809); test: Inhibition of human ERG; outline: as §1
Sequence of Voltage-gated inwardly rectifying potassium channel KCNH2 (Q12809 whole entry): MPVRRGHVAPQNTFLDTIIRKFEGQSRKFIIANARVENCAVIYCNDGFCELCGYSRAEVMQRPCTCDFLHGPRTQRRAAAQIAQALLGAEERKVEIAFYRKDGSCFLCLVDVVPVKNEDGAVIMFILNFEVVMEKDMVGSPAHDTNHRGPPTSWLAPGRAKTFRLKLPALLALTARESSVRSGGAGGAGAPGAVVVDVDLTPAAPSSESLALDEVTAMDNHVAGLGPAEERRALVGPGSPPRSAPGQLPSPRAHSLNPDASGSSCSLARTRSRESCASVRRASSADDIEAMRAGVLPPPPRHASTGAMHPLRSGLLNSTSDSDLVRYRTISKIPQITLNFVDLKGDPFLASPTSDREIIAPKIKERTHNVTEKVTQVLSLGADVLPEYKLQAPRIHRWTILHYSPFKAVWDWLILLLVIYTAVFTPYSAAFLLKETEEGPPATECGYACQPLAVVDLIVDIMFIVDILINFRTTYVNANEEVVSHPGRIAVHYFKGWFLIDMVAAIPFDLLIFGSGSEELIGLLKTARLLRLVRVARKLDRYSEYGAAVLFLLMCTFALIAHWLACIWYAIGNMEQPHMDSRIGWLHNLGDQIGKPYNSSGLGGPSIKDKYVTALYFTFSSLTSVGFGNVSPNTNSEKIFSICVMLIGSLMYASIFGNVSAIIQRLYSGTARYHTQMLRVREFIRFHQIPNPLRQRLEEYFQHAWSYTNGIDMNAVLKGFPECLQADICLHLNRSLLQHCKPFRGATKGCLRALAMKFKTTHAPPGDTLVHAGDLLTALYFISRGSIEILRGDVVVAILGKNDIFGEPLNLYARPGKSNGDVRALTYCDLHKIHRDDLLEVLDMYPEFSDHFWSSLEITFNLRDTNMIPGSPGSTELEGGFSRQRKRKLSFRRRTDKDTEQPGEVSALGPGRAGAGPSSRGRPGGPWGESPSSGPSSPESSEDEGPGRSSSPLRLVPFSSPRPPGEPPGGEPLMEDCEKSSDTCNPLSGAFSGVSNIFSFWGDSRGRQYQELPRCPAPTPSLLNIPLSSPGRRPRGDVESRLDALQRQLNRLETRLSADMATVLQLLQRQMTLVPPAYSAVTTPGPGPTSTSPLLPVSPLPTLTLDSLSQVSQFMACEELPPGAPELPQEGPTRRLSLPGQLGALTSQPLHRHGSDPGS

Sequence of Phosphatidylinositol 4,5-bisphosphate 3-kinase catalytic subunit gamma isoform (P48736 whole entry, canonical isoform): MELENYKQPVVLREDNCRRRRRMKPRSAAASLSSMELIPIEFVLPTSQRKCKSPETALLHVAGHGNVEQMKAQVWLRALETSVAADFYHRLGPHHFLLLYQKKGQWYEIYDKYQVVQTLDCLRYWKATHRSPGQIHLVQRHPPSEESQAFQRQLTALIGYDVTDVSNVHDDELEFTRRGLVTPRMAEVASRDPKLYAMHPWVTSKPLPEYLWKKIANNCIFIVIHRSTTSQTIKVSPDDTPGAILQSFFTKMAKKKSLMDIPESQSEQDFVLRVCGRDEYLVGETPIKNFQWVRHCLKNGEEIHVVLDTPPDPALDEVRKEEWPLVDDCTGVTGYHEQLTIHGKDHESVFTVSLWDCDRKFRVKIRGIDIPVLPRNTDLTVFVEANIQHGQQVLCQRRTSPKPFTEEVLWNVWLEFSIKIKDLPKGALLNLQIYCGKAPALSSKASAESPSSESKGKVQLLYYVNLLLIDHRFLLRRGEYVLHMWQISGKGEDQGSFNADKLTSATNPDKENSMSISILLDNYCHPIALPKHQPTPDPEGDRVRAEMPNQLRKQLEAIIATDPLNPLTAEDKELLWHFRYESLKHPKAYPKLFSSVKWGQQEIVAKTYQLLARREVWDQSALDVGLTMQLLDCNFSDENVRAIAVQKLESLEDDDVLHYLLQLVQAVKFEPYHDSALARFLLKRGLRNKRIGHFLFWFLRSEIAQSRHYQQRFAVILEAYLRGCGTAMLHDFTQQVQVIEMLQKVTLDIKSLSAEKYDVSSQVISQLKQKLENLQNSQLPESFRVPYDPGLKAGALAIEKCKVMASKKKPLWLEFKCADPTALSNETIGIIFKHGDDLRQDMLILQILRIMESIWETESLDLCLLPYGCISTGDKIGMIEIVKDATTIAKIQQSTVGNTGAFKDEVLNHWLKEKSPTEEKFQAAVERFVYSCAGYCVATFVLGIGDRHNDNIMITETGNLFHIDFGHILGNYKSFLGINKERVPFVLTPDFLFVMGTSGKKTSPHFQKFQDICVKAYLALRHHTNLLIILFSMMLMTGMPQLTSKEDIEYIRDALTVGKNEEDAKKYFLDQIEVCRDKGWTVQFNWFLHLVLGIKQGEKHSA

IC50 [1]: 6.61 µM
pKa [2]: < 1
fraction unbound at 24 h [3]: 0.16
Vd [4]: 2.6 L/kg
MRT [5]: 5.5 h
IC50 [7]: > 25 µM
SMILES: Cc1nc2c(-c3nnc[nH]3)cc(-c3ccnc(C#N)c3)cc2n1-c1ccnc2c(F)ccc(F)c12
Activity [6]: Toxic
IC50 [8]: > 25 µM
